From paper PMC10794003 (European journal of medicinal chemistry, 2023)
Entries after “also recorded” stand apart in the source; their conditions may differ.

test system: Nrf2 target genes GSTM3, NQO1, or HMOX1 in NCM460D cells; assay: RT-qPCR of Nrf2 target genes in NCM460D cells; format: cell-based; conditions: 24 h incubation at 1, 10 and 100 μM, RT-PCR
Summary of the method: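 NCM460D cells exposed to test compound at 1, 10 and 100 μM for 24 h. Positive controls were a reference Keap1-Nrf2 PPI inhibitor (1, 10, 100 μM) and CDDO (10 and 100 nM); 0.1 % DMSO served as the negative control. RNA was quantified, reverse-transcribed to cDNA, and GSTM3, NQO1 and HMOX1 were measured by RT-qPCR, normalized to endogenous GAPDH.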

Row | SMILES | transcriptional induction of Nrf2 target genes NQO1, GSTM3 and HMOX1
1 | Cc1ccc(S(=O)(=O)N(CC(=O)O)c2cc(CCC(=O)O)c(N(CC(=O)O)S(=O)(=O)c3ccc(C)cc3)c3ccccc23)cc1 [17b, 2,2′-((2-(2-Carboxyethyl)naphthalene-1,4-diyl)bis(tosylazanediyl))diacetic acid] | similarly high effects
2 | Cc1ccc(S(=O)(=O)N(CC(=O)O)c2ccc(N(CC(=O)O)S(=O)(=O)c3ccc(C)cc3)c(OCC(=O)O)c2)cc1 [8g, 2,2′-((2-(Carboxymethoxy)-1,4-phenylene)bis(tosylazanediyl))diacetic acid] | less transcriptional induction; also recorded: relatively low expressions
3 | Cc1ccc(S(=O)(=O)N(CC(=O)O)c2cc(OCC(=O)O)c(N(CC(=O)O)S(=O)(=O)c3ccc(C)cc3)c3ccccc23)cc1 [compound 18, 2,2′-((2-(Carboxymethoxy)naphthalene-1,4-diyl)bis(tosylazanediyl))diacetic acid] | similarly high effects
